Source: ChEMBL document CHEMBL3997769, “Discovery and preclinical evaluation of 7-benzyl-N-(substituted)-pyrrolo[3,2-d]pyrimidin-4-amines as single agents with microtubule targeting effects along with triple-acting angiokinase inhibition as antitumor agents” (Bioorg Med Chem, 2017)

Experiments:
[1] = system: CCRF-CEM; assay: Growth inhibition of human CCRF-CEM cells incubated for 48 hrs by sulforhodamine B assay; format: functional
[2] = Inhibition of bovine brain tubulin assembly preincubated for 15 mins followed by GTP addition measured for 20 mins by spectrophotometric method; design: species or system Bos taurus
[3] = species: Bos taurus; assay: Displacement of [3H]colchicine from bovine brain tubulin at 5 uM measured after 10 mins by liquid scintillation counting method relative to control
[4] = species: Bos taurus; assay: Displacement of [3H]colchicine from bovine brain tubulin at 1 uM measured after 10 mins by liquid scintillation counting method relative to control
[5] = system: A-431; assay: Cytotoxicity against human A431 cells; format: functional, cell-based
[6] = system: HL-60(TB); assay: Growth inhibition of human HL-60(TB) cells incubated for 48 hrs by sulforhodamine B assay; format: functional; conditions: HL-60, 48 h
[7] = system: K562; assay: Growth inhibition of human K562 cells incubated for 48 hrs by sulforhodamine B assay; format: functional; conditions: K562, 48 h
[8] = system: MOLT-4; assay: Growth inhibition of human MOLT4 cells incubated for 48 hrs by sulforhodamine B assay; format: functional; conditions: MOLT-4, 48 h
[9] = system: SR; assay: Growth inhibition of human SR cells incubated for 48 hrs by sulforhodamine B assay; format: functional
[10] = system: HOP-62; assay: Growth inhibition of human HOP62 cells incubated for 48 hrs by sulforhodamine B assay; format: functional; conditions: HOP-62, 48 h
[11] = system: HOP-92; assay: Growth inhibition of human HOP92 cells incubated for 48 hrs by sulforhodamine B assay; format: functional; conditions: HOP-92, 48 h
[12] = system: NCI-H226; assay: Growth inhibition of human NCI-H226 cells incubated for 48 hrs by sulforhodamine B assay; format: functional; conditions: NCI-H226, 48 h
[13] = system: HCC 2998; assay: Growth inhibition of human HCC2998 cells incubated for 48 hrs by sulforhodamine B assay; format: functional; conditions: HCC 2998, 48 h
[14] = system: HCT-116; assay: Growth inhibition of human HCT116 cells incubated for 48 hrs by sulforhodamine B assay; format: functional; conditions: HCT-116, 48 h
[15] = system: HCT-15; assay: Growth inhibition of human HCT15 cells incubated for 48 hrs by sulforhodamine B assay; format: functional; conditions: HCT-15, 48 h
[16] = system: HT-29; assay: Growth inhibition of human HT-29 cells incubated for 48 hrs by sulforhodamine B assay; format: functional; conditions: HT-29, 48 h
[17] = system: KM12; assay: Growth inhibition of human KM12 cells incubated for 48 hrs by sulforhodamine B assay; format: functional; conditions: KM12, 48 h
[18] = system: SW-620; assay: Growth inhibition of human SW620 cells incubated for 48 hrs by sulforhodamine B assay; format: functional; conditions: SW-620, 48 h
[19] = system: SNB-19; assay: Growth inhibition of human SNB19 cells incubated for 48 hrs by sulforhodamine B assay; format: functional; conditions: SNB-19, 48 h
[20] = system: SNB-75; assay: Growth inhibition of human SNB75 cells incubated for 48 hrs by sulforhodamine B assay; format: functional; conditions: SNB-75, 48 h
[21] = system: U-251; assay: Growth inhibition of human U251 cells incubated for 48 hrs by sulforhodamine B assay; format: functional; conditions: U-251, 48 h
[22] = system: LOX IMVI; assay: Growth inhibition of human LOXIMVI cells incubated for 48 hrs by sulforhodamine B assay; format: functional
[23] = system: M14; assay: Growth inhibition of human M14 cells incubated for 48 hrs by sulforhodamine B assay; format: functional; conditions: M14, 48 h
[24] = system: MDA-MB-435; assay: Growth inhibition of human MDA-MB-435 cells incubated for 48 hrs by sulforhodamine B assay; format: functional; conditions: MDA-MB-435, 48 h
[25] = system: SK-MEL-2; assay: Growth inhibition of human SK-MEL-2 cells incubated for 48 hrs by sulforhodamine B assay; format: functional; conditions: SK-MEL-2, 48 h
[26] = system: SK-MEL-28; assay: Growth inhibition of human SK-MEL-28 cells incubated for 48 hrs by sulforhodamine B assay; format: functional; conditions: SK-MEL-28, 48 h
[27] = system: SK-MEL-5; assay: Growth inhibition of human SK-MEL-5 cells incubated for 48 hrs by sulforhodamine B assay; format: functional; conditions: SK-MEL-5, 48 h
[28] = system: UACC-257; assay: Growth inhibition of human UACC257 cells incubated for 48 hrs by sulforhodamine B assay; format: functional; conditions: UACC-257, 48 h
[29] = system: UACC-62; assay: Growth inhibition of human UACC62 cells incubated for 48 hrs by sulforhodamine B assay; format: functional; conditions: UACC-62, 48 h
[30] = system: IGROV-1; assay: Growth inhibition of human IGROV1 cells incubated for 48 hrs by sulforhodamine B assay; format: functional; conditions: IGROV-1, 48 h
[31] = system: OVCAR-3; assay: Growth inhibition of human OVCAR3 cells incubated for 48 hrs by sulforhodamine B assay; format: functional; conditions: OVCAR-3, 48 h
[32] = system: OVCAR-5; assay: Growth inhibition of human OVCAR5 cells incubated for 48 hrs by sulforhodamine B assay; format: functional; conditions: OVCAR-5, 48 h
[33] = system: OVCAR-8; assay: Growth inhibition of human OVCAR8 cells incubated for 48 hrs by sulforhodamine B assay; format: functional; conditions: OVCAR-8, 48 h
[34] = system: NCI/ADR-RES; assay: Growth inhibition of human NCI/ADR-RES cells incubated for 48 hrs by sulforhodamine B assay; format: functional
[35] = system: 786-0; assay: Growth inhibition of human 786-0 cells incubated for 48 hrs by sulforhodamine B assay; format: functional; conditions: 786-0, 48 h
[36] = system: ACHN; assay: Growth inhibition of human ACHN cells incubated for 48 hrs by sulforhodamine B assay; format: functional
[37] = system: RXF 393; assay: Growth inhibition of human RXF393 cells incubated for 48 hrs by sulforhodamine B assay; format: functional; conditions: RXF 393, 48 h
[38] = system: SN12C; assay: Growth inhibition of human SN12C cells incubated for 48 hrs by sulforhodamine B assay; format: functional
[39] = system: UO-31; assay: Growth inhibition of human UO31 cells incubated for 48 hrs by sulforhodamine B assay; format: functional; conditions: UO-31, 48 h
[40] = system: DU-145; assay: Growth inhibition of human DU145 cells incubated for 48 hrs by sulforhodamine B assay; format: functional; conditions: DU-145, 48 h
[41] = system: MCF7; assay: Growth inhibition of human MCF7 cells incubated for 48 hrs by sulforhodamine B assay; format: functional; conditions: MCF7, 48 h
[42] = system: MDA-MB-231; assay: Growth inhibition of human MDA-MB-231 cells incubated for 48 hrs by sulforhodamine B assay; format: functional; conditions: MDA-MB-231, 48 h
[43] = system: Chorioallantoic membrane; assay: Antiangiogenic activity in Leghorn chicken egg chorioallantoic membrane assessed as inhibition of human VEGF-165/bFGF-induced blood vessels formation measured after 40 hrs by microscopic method; format: functional, tissue-based; conditions: Gallus gallus
[44] = system: Mus musculus; assay: Toxicity in Balb/cJ mouse implanted with luciferase/GFP-tagged mouse 4T1 cells assessed as body weight change at 50 mg/kg, ip administered three times weekly measured at day 40 post dose; format: organism-based; conditions: in vivo
[45] = Solubility of the compound in water; format: physicochemical; conditions: buffer
[46] = system: Mus musculus; assay: Toxicity in Balb/cJ mouse assessed as body weight loss administered three times weekly measured every 2 days during compound dosing; conditions: in vivo, 48 h
How it was run: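 Female BALB/cJ mice, 8 weeks old, bearing orthotopic 4T1-Luc2-GFP allografts (7,500 cells implanted in mammary fat pad #4). Dosing began one week after implantation: intraperitoneal, three times weekly, in 5% Pharmasolve plus 5% Solutol HS in normal saline. Body weight reported as percent change at day 40 versus starting weight, with n = 9–10 and one-way ANOVA against untreated controls.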

Compound `COc1ccc(N(C)c2nc(C)nc3c(Cc4ccccc4)cn(C)c23)cc1.Cl` has a GI50 [1] of 33.5 nM, an IC50 [2] of 480 nM and an inhibition [3] of 92%. The inhibition [4] was 73%, the IC50 [5] was 1200 nM and the GI50 [6] was 26.8 nM. The GI50 [7] was 33.7 nM, the GI50 [8] was 50.8 nM and the GI50 [9] was 33.8 nM. For the same compound, the GI50 [10] was 47.8 nM, the GI50 [11] was 47.1 nM and the GI50 [12] was 304 nM. The GI50 [13] was 71.1 nM, the GI50 [14] was 35 nM and the GI50 [15] was 38.1 nM. The GI50 [16] was 35.1 nM, the GI50 [17] was 44.5 nM and the GI50 [18] was 38.4 nM. For the same compound, the GI50 [19] was 54.7 nM, the GI50 [20] was 27.8 nM and the GI50 [21] was 44.3 nM. It also gave a GI50 [22] of 58.8 nM, a GI50 [23] of 29.5 nM and a GI50 [24] of 21.4 nM. For the same compound, the GI50 [25] was 28.6 nM, the GI50 [26] was 48.7 nM and the GI50 [27] was 54.2 nM. The GI50 [28] was 78.2 nM, the GI50 [29] was 475 nM and the GI50 [30] was 95.8 nM. It also gave a GI50 [31] of 35.2 nM, a GI50 [32] of 269 nM and a GI50 [33] of 49.1 nM. It also gave a GI50 [34] of 32.8 nM, a GI50 [35] of 93.2 nM and a GI50 [36] of 172 nM. It also gave a GI50 [37] of 25.4 nM, a GI50 [38] of 88.7 nM and a GI50 [39] of 209 nM. It also gave a GI50 [40] of 44.4 nM, a GI50 [41] of 33.3 nM and a GI50 [42] of 63.7 nM. For the same compound, the IC50 [43] was 2200 nM, the Activity [44] was “Non-Toxic” and the solubility [45] was “Soluble”. It also gave an MTD [46] of 50 mg/kg.
